These results are taken from ChEMBL document CHEMBL1221166, “Molecular basis of inverse agonism in a G protein-coupled receptor” (Nat Chem Biol, 2005).

Structures are written as SMILES. Active and inactive are the calls of the source. The rule behind the calls is not given here.

Experiment [1] concerns the target T1, Alpha-2A adrenergic receptor (Homo sapiens) (UniProt P08913).
T1 sequence (whole entry): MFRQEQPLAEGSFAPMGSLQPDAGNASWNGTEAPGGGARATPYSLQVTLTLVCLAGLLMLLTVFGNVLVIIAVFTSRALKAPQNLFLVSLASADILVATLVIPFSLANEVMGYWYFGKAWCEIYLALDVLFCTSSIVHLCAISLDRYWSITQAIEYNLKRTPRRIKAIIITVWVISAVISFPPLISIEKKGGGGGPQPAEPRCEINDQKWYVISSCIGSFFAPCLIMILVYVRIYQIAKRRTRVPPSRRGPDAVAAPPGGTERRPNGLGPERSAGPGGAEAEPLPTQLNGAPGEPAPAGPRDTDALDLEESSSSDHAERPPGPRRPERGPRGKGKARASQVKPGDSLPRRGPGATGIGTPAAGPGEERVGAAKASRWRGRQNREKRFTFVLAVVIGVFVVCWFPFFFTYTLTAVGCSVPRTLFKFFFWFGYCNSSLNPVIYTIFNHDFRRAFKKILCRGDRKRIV
Put plainly: Partial agonist activity at adrenergic alpha2A receptor expressed in HEK293 cells coexpressing yellow fluorescent and cyan fluorescent protein assessed as effect on kinetics of receptor conformational change by FRET assay. Type of experiment: functional, cell-based. In a few lines:
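HEK293 cells expressing α2AAR tagged with CFP/YFP were superfused rapidly with ligand at room temperature. The time course of the corrected FYFP/FCFP ratio was fitted with a monoexponential equation to give kobs. kobs was then plotted against the percentage FRET change.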

Experiment [2] has as its target T1, Alpha-2A adrenergic receptor (Homo sapiens). Put plainly: Inverse agonist activity at adrenergic alpha2A receptor expressed in HEK293 cells coexpressing yellow fluorescent and cyan fluorescent protein assessed as increase in resonance signal at 100 uM by FRET assay. Type of experiment: functional, cell-based. Put shortly: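 Single HEK293 cells expressing α2AAR tagged with CFP/YFP were grown on coverslips and kept at room temperature. They were continuously superfused with HEPES buffer at pH 7.4 (137 mM NaCl, 0.1% BSA), and ligand was applied by solenoid-valve rapid superfusion. YFP and CFP emissions were recorded by dual-emission photometry on a 100× oil objective. FRET was taken as the spillover-corrected ratio FYFP/FCFP, with photobleaching drift subtracted where needed.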

In the case of `NCCc1ccc(O)c(O)c1`, the result in experiment [1] was Active.
`COC1(C2=NCCN2)COc2ccccc2O1` (stereo unspecified): in experiment [2], the result was Active.
Same read-out and setting: the value for `CN1CC[C@]2(CCN3CCc4c(oc5ccccc45)[C@@H]3C2)N(C)C1=O` was “Active”.
`COc1nc(C)nc(Cl)c1NC1=NCCN1`: the result in experiment [1] was Active.
Same read-out and setting: the value for `Clc1cccc(Cl)c1NC1=NCCN1` was “Active”; that for `Cc1cc(C(C)(C)C)c(O)c(C)c1CC1=NCCN1` was “Active”.
